# Assay results of several laboratories.
# Lines come from different studies, so protocols differ.
# CYP1B1: Cytochrome P450 1B1 (CYP1B1, Homo sapiens, UniProt Q16678)
# HRH3: Histamine H3 receptor (HRH3, Homo sapiens, UniProt Q9Y5N1)
# SLC10A2: Ileal sodium/bile acid cotransporter (SLC10A2, Homo sapiens, UniProt Q12908)
# WDR5: WD repeat-containing protein 5 (WDR5, Homo sapiens, UniProt P61964)
# Hypoxanthine-guanine-xanthine phosphoribosyltransferase: Hypoxanthine-guanine-xanthine phosphoribosyltransferase (Plasmodium falciparum, UniProt P20035)
# DRD5: D(1B) dopamine receptor (DRD5, Homo sapiens, UniProt P21918)
Compound,target,assay,conditions,Ki
CC(C)=CCc1c(O)cc(O)c2c1O[C@H](c1ccc(O)cc1)CC2=O,CYP1B1,"enzyme activity, inhibitor, fluorescence","15 min, pH 7.4",0.17 µM
CN(C)c1ccc(/C=C2\CCc3ccc(OCCCN4CCCCC4)cc3C2=O)cc1,HRH3,"ligand displacement, radioligand",cell membranes,0.149 µM
NS(=O)(=O)c1cc(C2(O)NC(=O)c3ccccc32)ccc1Cl (stereo not drawn),SLC10A2,"transporter uptake, inhibitor",,707 µM
Cc1nc(F)ccc1-c1cc(Cn2ccn(C)c2=N)cc(C(=O)NCc2ccc(Cl)c(Cl)c2)c1,WDR5,"ligand displacement, FP",,< 1e-06 µM
COc1ccc(C2=NN(C(C)C)C(=O)C3CC=CCC23)cc1-c1ccc(C(=O)N2CCC[C@@H]2C(N)=O)cc1 (mixture of isomers),"Class 1 phosphodiesterase PDEB1 (PDEB1, Trypanosoma brucei, UniProt Q8WQX9)","enzyme activity, inhibitor",,0.631 µM
NS(=O)(=O)NC[C@@H](CO)NCc1c[nH]c2c(O)nc(O)nc12,Hypoxanthine-guanine-xanthine phosphoribosyltransferase,"enzyme activity, inhibitor",pH 7.4,> 20 µM
O=C1c2ccccc2CCCN1CCCCN1CCN(c2ccccn2)CC1,DRD5,"ligand displacement, radioligand",,> 10 µM
O=C1CCCc2cc(OCc3ccc(OCCCN4CCCCC4)cc3)ccc21,HRH3,"ligand displacement, radioligand",cell membranes,0.019 µM
CN1CCN(CC/C=C2/c3ccccc3Sc3ccc(S(=O)(=O)N(C)C)cc32)CC1,SLC10A2,"transporter uptake, inhibitor",,808 µM
CCOc1c(O)cc(Br)c2c1CN1CCc3cc(OCC(F)F)c(O)cc3[C@@H]1C2,DRD5,"cell-free assay, radioligand",,0.082 µM
C#Cc1cccc(-c2cc(=O)c3ccccc3o2)c1,CYP1B1,"enzyme activity, inhibitor, fluorescence","6 min, pH 7.6",0.16 µM
CCCc1ccc(OCCCCCN2CCC(C)CC2)cc1,HRH3,"ligand displacement, radioligand",cell membranes,0.156 µM
CN(C(=O)[C@@H]1Cc2ccccc2CN1C(=O)Cc1ccc(Cl)cc1)c1ccc(N2CCCCC2=O)cc1,"Coagulation factor X (F10, Homo sapiens, UniProt P00742)","enzyme activity, inhibitor, absorbance",,0.65 µM
COc1ccc([C@@H]2Sc3ccccc3N(CCN(C)C)C(=O)[C@@H]2OC(C)=O)cc1,SLC10A2,"transporter uptake, inhibitor",,211 µM
CCc1ccc(OCCCCCCN2CCCC(C)C2)cc1 (stereo not drawn),HRH3,"ligand displacement, radioligand",cell membranes,0.0741 µM
COc1cc(O)c(CC=C(C)C)c2c1C(=O)CC(c1ccc(O)cc1)O2 (stereo not drawn),CYP1B1,"enzyme activity, inhibitor, fluorescence","15 min, pH 7.4",0.54 µM
NS(=O)(=O)c1cc2c(cc1Cl)NCNS2(=O)=O,SLC10A2,"transporter uptake, inhibitor",,2020 µM
CCCCN1CCC(COC(=O)c2ccc(N)c(OCF)c2)CC1,DRD5,"cell-free assay, radioligand",,> 10 µM
COc1cc(CNC(=O)c2cccc(CNC3=NCCN3)c2F)cc(OC)c1,WDR5,"ligand displacement, TR-FRET",,> 0.033 µM
O=C1CCCc2ccc(OCc3ccc(OCCCN4CCCCC4)cc3)cc21,HRH3,"ligand displacement, radioligand",cell membranes,0.017 µM
CC(C)(C#N)c1cc(Cn2cncn2)cc(C(C)(C)C#N)c1,SLC10A2,"transporter uptake, inhibitor",,402 µM
Cc1nc(F)ccc1-c1cc(C(=O)NCc2ccc(Cl)c(Cl)c2)ccc1Cn1ccn(C)c1=N,WDR5,"ligand displacement, FP",,> 5 µM
O=C1c2ccccc2CCN1CCCCN1CCN(c2cccc(Cl)c2Cl)CC1,DRD5,"ligand displacement, radioligand",,2.38 µM
COC(=O)C1=C(C)NC(C)=C(C(=O)OC(C)C)C1c1cccc2nonc12 (stereo not drawn),SLC10A2,"transporter uptake, inhibitor",,19.4 µM
C#Cc1cccc2oc(-c3ccccc3)cc(=O)c12,CYP1B1,"enzyme activity, inhibitor, fluorescence","6 min, pH 7.6",0.21 µM
O=c1c(O)c(NC[C@@H](CO)NCc2c[nH]c3c(O)ncnc23)c1=O,Hypoxanthine-guanine-xanthine phosphoribosyltransferase,"enzyme activity, inhibitor",pH 7.4,> 20 µM
C#Cc1ccc(-c2cc(=O)c3ccccc3o2)cc1,CYP1B1,"enzyme activity, inhibitor, fluorescence","6 min, pH 7.6",0.13 µM
O=C(NCc1cc(Cl)cc(Cl)c1)c1cccc(Cn2ccnc2)c1,WDR5,"ligand displacement, TR-FRET",,> 0.033 µM
CC(=O)S[C@@H]1CC2=CC(=O)CC[C@]2(C)[C@H]2CC[C@@]3(C)[C@@H](CC[C@@]34CCC(=O)O4)[C@H]12,SLC10A2,"transporter uptake, inhibitor",,110 µM
O=C1N[C@@H]([C@@H](CO)NCc2c[nH]c3c(O)ncnc23)CO1,Hypoxanthine-guanine-xanthine phosphoribosyltransferase,"enzyme activity, inhibitor",pH 7.4,> 20 µM
C=C[C@H]1C[N@@]2CC[C@H]1C[C@H]2[C@H](O)c1ccnc2ccc(OC)cc12,SLC10A2,"transporter uptake, inhibitor",,223 µM
c1cc2c(cc1OCCCCCN1CCCCCC1)CCC2,HRH3,"ligand displacement, radioligand",cell membranes,0.0645 µM
CN(C)c1ccc(/C=C/C=C2\CCc3ccc(OCc4ccc(OCCCN5CCCCC5)cc4)cc3C2=O)cc1,HRH3,"ligand displacement, radioligand",cell membranes,0.087 µM
CN1CCN(CCCOc2ccc(Nc3nccc(NCc4ccccc4)n3)cc2)CC1,HRH3,"ligand displacement, radioligand",cell membranes,0.383 µM
CN(C)c1ccc(/C=C2\CCc3cc(OCc4ccc(OCCCN5CCCCC5)cc4)ccc3C2=O)cc1,HRH3,"ligand displacement, radioligand",cell membranes,0.041 µM
O=C1CN(C[C@@H](CO)NCc2c[nH]c3c(O)ncnc23)S(=O)(=O)N1,Hypoxanthine-guanine-xanthine phosphoribosyltransferase,"enzyme activity, inhibitor",pH 7.4,> 20 µM
CCCNc1nc2ccccc2n1Cc1ccc(Cl)cc1,DRD5,"cell-free assay, radioligand",,5.66 µM
NS(=O)(=O)NC[C@@H](CO)NCc1c[nH]c2c(O)ncnc12,Hypoxanthine-guanine-xanthine phosphoribosyltransferase,"enzyme activity, inhibitor",pH 7.4,> 20 µM
CCOC(=O)[C@](CC)(CCCS(=O)(=O)CCOCCOCCNC(=O)OC(C)(C)C)NC(=O)c1ccc(C2CC2)c(Cc2ccc(F)cc2)n1,"Cannabinoid receptor 2 (CNR2, Homo sapiens, UniProt P34972)","ligand displacement, radioligand",cell membranes,0.045 µM
